# Experimental data reported in ChEMBL document CHEMBL4513216, “Probing the Open Global Health Chemical Diversity Library for Multistage-Active Starting Points for Next-Generation Antimalarials” (ACS Infect Dis, 2020).
# Experiment: Toxicity liver stage against HepG2, at 10uM
# Format: cell-based
# Design: test concentration 10 uM, cell line HepG2-A16-CD81EGFP
# Conditions: human, HepG2-A16-CD81EGFP cells; read-out: INHIBITION
# Summary of the method: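 Uninfected HepG2-A16-CD81EGFP cells, 3 × 10^3 per well, 1536-well, plated on prespotted compound at 10 μM final, parasite-free screening media added to match infected plates; puromycin 10 μM positive, DMSO 0.5% negative; run in parallel with 48 h PbLuc assay at 37 °C, 5% CO2; viability by CellTiter-Glo luminescence, normalized to controls.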
row,Compound,cytotoxicity at 10 µM [%]
1,CC(C)Oc1cccc(C(=O)C2CCCN(S(=O)(=O)C(C)C)C2)c1 (configuration not stated),5.47
2,COc1ccc2c(c1)CN(Cc1ccco1)C(=O)CCN2,-2.59
3,CN1CCN2C[C@@H](CO)[C@H](c3ccccc3)[C@H]2C1,8.78
4,COCCn1ccc2c(C(=O)O)cccc21,-3.37
5,Cc1cc(NCCN)nc(-c2ccccc2O)n1,7.61
6,CC(C)(CO)Nc1c(NCc2ccccc2)c(=O)c1=O,-2.96
7,CC1CCCN(c2nccn3c(=O)[nH]nc23)C1 (configuration not stated),12.1
8,CC(C)c1noc(C2CCN(S(=O)(=O)c3cccs3)CC2)n1,1.47
9,COc1ccc(Cc2nnc(NC(=O)C3CC34CCC4)s2)cc1OC (configuration not stated),-2.21
10,O=c1[nH]c2ccc(S(=O)(=O)N(CCO)Cc3ccncc3)cc2[nH]1,1.07
11,CNC(=O)C1CN(C(=O)c2cccs2)CCN(S(C)(=O)=O)C1 (configuration not stated),2.41
12,Cc1cc(N2CCCC2(C)c2nc(C)cc(C(=O)N(C)C)n2)ncn1 (configuration not stated),-0.846
13,O=C(c1ccccn1)N1CCC2(CNS(=O)(=O)c3cnccc3O2)C1 (configuration not stated),14.5
14,CCN(Cc1c(F)cccc1F)C(=O)c1ccncc1O,-1.22
15,CN(Cc1nnnn1C1CC1)CC1COc2ccccc2O1 (configuration not stated),-5.79
16,Cc1c(C(=O)N2CC(=O)N(C)C2)nnn1-c1cccc2cccnc12,5.64
17,CCOc1ccc(NC(=O)c2[nH]c(C)cc2C)cc1CO,21.3
18,OCCCNc1cccc(COC2CCCCC2)c1,-0.23
19,CC(C)OCCC(=O)NCC(O)c1c(Cl)cccc1Cl (configuration not stated),-6.93
20,COCCCN1CCN(CC2CCCO2)CC1 (configuration not stated),-13.5
21,O=C1NCCCCC1NC(=O)N1CCc2ccccc21 (configuration not stated),-0.734

row,Compound,cytotoxicity at 10 µM [%]
1,Cc1nn(C)c(C)c1C1COCCN1C(=O)NC1CC1 (configuration not stated),3.21
2,CCc1cc(NCCCc2nc(C)no2)nc(-c2ccncc2)n1,2.63
3,CC(C)(C(=O)N1CCC(CS(N)(=O)=O)CC1)c1ccccc1F,6.03
4,CCn1cnnc1CNC(=O)N1CCOC(c2ccccc2Cl)C1 (configuration not stated),9.32
5,CCn1nc(C)c(C(=O)N2CCC(Nc3ccc(C)nn3)CC2)c1C,4.13
6,CCOC(=O)NC(CNC(=O)c1cccnc1SC)CC(C)C (configuration not stated),6.68
7,CC(C)(C)c1noc(OCC(=O)NC2CCCC2)n1,2.68
8,CC(=O)N1CCC(C(=O)NCCN2CCCC(C)C2)CC1 (configuration not stated),10.7
9,O=C(Nc1ccnc(OC2CCOC2)c1)c1ccc(F)cc1Cl (configuration not stated),3.44
10,COc1cc(NC(=O)c2ccc(F)cc2Cl)c(C(=O)N(C)C)cc1OC,-11.1
11,CS(=O)(=O)Cc1nc(CNc2ccc(F)c(F)c2)cs1,-6.92
12,NS(=O)(=O)N1CCC(C(=O)Nc2cccc(OC(F)F)c2)CC1,-9.5
13,Cc1cc(C(=O)CN2CCN(c3cnccn3)CC2)c(C)n1C(C)C,7.36
14,Cc1cc(C(=O)N2CCN(Cn3cc(Cl)cn3)CC2)on1,-6.81
15,CCn1nc(C)cc1C(=O)NCc1nc(C)no1,0.304
16,CCNC(=O)NC1CN(CC(=O)NCc2ccccc2C)C[C@@H]1OC (some centres not stated),-1.6
17,COCCN(C)c1cnn(C)c(=O)c1Br,1.09
18,O=C(NCc1csc(Br)c1)Nc1cn[nH]c1,2.1
19,O=C(NCc1cccnc1N1CCCCC1)c1ccc2[nH]nnc2c1,-1.19
20,COc1cc(OC)c(CNC(=O)NCc2ccc(C#N)cc2)c(OC)c1,8.01
21,COCC(=O)N1CCC2(C1)c1ccccc1S(=O)(=O)N2CC1CC1 (configuration not stated),4.39

row,Compound,cytotoxicity at 10 µM [%]
1,CN1CCO[C@@H]2CN(C(=O)NCc3cccc(F)c3)CC[C@@H]2C1,-111
2,c1cnc(N2CCCC3(COCCN(c4nncs4)C3)C2)cn1 (configuration not stated),1.77
3,OCC1(O)CCN(c2ccnc3c(C(F)(F)F)cccc23)CC1,-14.8
4,Cc1cc(C)c2nc(CN3CCOCC(O)C3)cc(O)c2c1 (configuration not stated),-3.89
5,CCOc1ccc(-c2c(C#N)c(N)nc3c2COCC3)cn1,-0.339
6,Cc1cccc(C(C(=O)NCC2(Cn3nc(C)cc3C)CC2)N(C)C)c1 (configuration not stated),2.18
7,Cc1ccc(CN(CCN(C)C)Cc2ncc[nH]2)s1,-10.5
8,Cc1noc(-c2ccc(N3CCC[C@H]3CO)nc2)n1,1.48
9,CSCCNC(=O)C1CCC(=O)N(C2CCCC2)C1 (configuration not stated),-3.75
10,CCOc1ccc(CCCC(=O)N2CCC(c3nnn[nH]3)CC2)cc1C,-3.57
11,O=C(NCCc1nc2ccccc2s1)c1coc(CN2CCOCC2)c1,-5.69
12,CCC1(C(=O)O)CCCN(C(=O)c2ccc(O)c(Cl)c2)C1 (configuration not stated),-8.87
13,CN(C)Cc1nnc(C2CCCN(c3cc(C(F)(F)F)ccn3)C2)n1C (configuration not stated),-11.9
14,Cc1cc(C[C@@H]2COC[C@@H]2NC(=O)CN2CCc3ccccc3C2)on1,6.7
15,Cc1c(O)cccc1C(=O)N1CCCC2(C1)C(=O)N(C)c1ccccc12 (configuration not stated),4.34
16,Cc1cc(-c2nn(C)c(Cl)c2CN2CCOC(C(=O)O)C2)no1 (configuration not stated),4.04
17,Cn1ncc(C2CC(=O)NCc3nc4ccccn4c32)c1C1CC1 (configuration not stated),6.9
18,Cc1cc(N[C@H](CO)COCc2ccccc2)n2nc(C)cc2n1,0.324
19,CN1CCCN(CC(=O)N2CCc3[nH]c(-c4ccccc4)nc3C2)CC1,-0.0342
20,O=S(=O)(c1c(N2CCCC2)ccc2nonc12)N1CCCC1,5.95
21,CSCCCn1ccnc1-c1cccc(C#N)c1,-13.3

row,Compound,cytotoxicity at 10 µM [%]
1,CCC(Oc1ccc(N(C)S(C)(=O)=O)cc1)C(N)=O (configuration not stated),-4.18
2,CC(NC(=O)C1CCN(C(C)C)CC1)c1nncn1C1CCCC1 (configuration not stated),-6.93
3,CC(O)c1cn(C2CCN(C(=O)C3(C)CCN(C)CC3)CC2)nn1 (configuration not stated),-0.293
4,CNC(=O)C1(c2cnccn2)CCCN1C(=O)c1ccccc1OC (configuration not stated),3.1
5,N#Cc1cccc(NC(=O)C2CCCN2c2nccs2)c1 (configuration not stated),-5.28
6,Cc1ccc(C(=O)N2CCCN(Cc3cccs3)CC2)c(=O)[nH]1,1.45
7,O=C(Nc1cc(F)ccc1OCC1CCCO1)N1CCCC1 (configuration not stated),-6.49
8,CN(C)c1cc(CNC(=O)Nc2ccc(F)cc2)ccn1,0.0418
9,NC(=O)C1CCN(C(=O)c2cccc(OCc3cscn3)c2)CC1,-15.5
10,Cc1cnn(CCNCc2nc(Cc3ccccc3)no2)c1,-7.7
11,O=C(NCCNc1ccc(C(F)(F)F)cn1)c1ccc(Br)cc1F,7.15
12,CNc1cc2c(nn1)CCN(C(=O)c1cc(F)cc(F)c1)C2,-5.97
13,CC(=O)Nc1nc(C(=O)NC(C)c2ccc3c(c2)OCCO3)cs1 (configuration not stated),0.409
14,Cc1n[nH]c(=O)c2c(NC(=O)CN3CCCC(C(F)(F)F)C3)oc(C)c12 (configuration not stated),-4.87
15,O=C(NCC1CC1)[C@H]1CN(Cc2nccs2)C[C@H]2OCC[C@@H]12,-109
16,O=C(C1CC=CC1)N1CCC2(CCN(Cc3ccccn3)C2=O)C1 (configuration not stated),0.908
17,Cc1noc([C@H]2C[C@H]3OCC[C@H]3N(Cc3ccc4c(c3)OCO4)C2)n1,2.67
18,CN(Cc1ccco1)[C@@H]1CN(Cc2ccsc2)C[C@@H]2CCCO[C@@H]21,9.59
19,O=C([C@H]1C[C@H]2CN(c3ncc(F)cn3)C[C@@H]1O2)N1CCOCC1,-109
